According to ChEMBL document CHEMBL5154906, “Design of a Potent, Selective, and Brain-Penetrant Inhibitor of Wnt-Deactivating Enzyme Notum by Optimization of a Crystallographic Fragment Hit” (J Med Chem, 2022):
Each block holds one compound with its values, some of them ahead of it.

What was measured:
[1] = target: T1, Palmitoleoyl-protein carboxylesterase NOTUM (Homo sapiens, UniProt Q6P988, C330S); test: Inhibition of human Notum (S81 to T451 residues) Cys330Ser mutant expressed in HEK293S cells using OPTS as substrate incubated for 40 mins by fluorescence based assay
[2] = Metabolic stability in human liver microsomes assessed as intrinsic clearance; assay type: ADME, Microsome; conditions: read-out: CLH
[3] = target: T1, Palmitoleoyl-protein carboxylesterase NOTUM; test: Inhibition of human Notum (S81 to T451 residues) Cys330Ser mutant expressed in HEK293S cells at 10 uM using OPTS as substrate incubated for 40 mins by fluorescence based assay relative to control; assay type: cell-based
Outline: (§1)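 Recombinant human Notum (81–451, Cys330Ser) was the enzyme and OPTS the carboxylesterase substrate. Values are percent inhibition at a single concentration, 10 μM or 100 μM.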

[4] = target: T1, Palmitoleoyl-protein carboxylesterase NOTUM; test: Inhibition of human Notum (S81 to T451 residues) Cys330Ser mutant expressed in HEK293S cells at 100 uM using OPTS as substrate incubated for 40 mins by fluorescence based assay relative to control; assay type: cell-based; outline: as §1
[5] = Metabolic stability in mouse liver microsomes assessed as intrinsic clearance; assay type: ADME, Microsome; conditions: read-out: CLH
[6] = Efflux ratio of apparent permeability from basolateral to apical side over apical to basolateral side in MDCK-MDR1 cells; conditions: dog
[7] = Metabolic stability in dog liver microsomes assessed as intrinsic clearance; assay type: ADME, Canis lupus familiaris, Microsome; conditions: read-out: CLH
in vivo = conditions: Sprague-Dawley, rat, brain, po, 10 mg/kg
[8] = Drug uptake in mouse assessed as brain concentration at 30 mg/kg, po administered twice daily for 7 days; assay type: ADME, organism-based; conditions: in vivo, 168 h, time 7 day
Outline: (§2)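 Mice received 30 mg/kg orally twice daily, at T = 0 and 9 h, in formulation A (DMSO 2% v/v + 10% v/v Solutol in 1× PBS, 98% v/v). Plasma and brain drug concentrations were followed over time.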

[9] = Metabolic stability in rat liver microsomes assessed as intrinsic clearance; assay type: ADME, Microsome; conditions: read-out: CLH
[10] = Toxicity in wild type mouse at 30 mg/kg, po administered twice daily for 7 days; conditions: in vivo, 168 h
[11] = Drug uptake in mouse assessed as plasma concentration at 30 mg/kg, po administered twice daily for 7 days; assay type: ADME, organism-based; conditions: in vivo, 168 h, time 7 day; outline: as §2
[12] = Toxicity in aged APP/PS1 mouse at 30 mg/kg, po administered twice daily for 7 days; conditions: in vivo, 168 h
[13] = target: Glycogen synthase kinase-3 (Homo sapiens) (UniProt P49840+P49841); test: Inhibition of GSK3 (unknown origin) at 10 uM relative to control; assay type: protein assay
[14] = target: Casein kinase I isoform alpha (Homo sapiens) (UniProt P48729); test: Inhibition of CK1 (unknown origin) at 10 uM relative to control
[15] = Metabolic stability in mouse hepatocyte assessed as intrinsic clearance measured per 10^6 cells; assay type: ADME, cell-based; conditions: hepatocytes, read-out: CLH

T1 sequence (Q6P988 20-496 C330S limits assumed): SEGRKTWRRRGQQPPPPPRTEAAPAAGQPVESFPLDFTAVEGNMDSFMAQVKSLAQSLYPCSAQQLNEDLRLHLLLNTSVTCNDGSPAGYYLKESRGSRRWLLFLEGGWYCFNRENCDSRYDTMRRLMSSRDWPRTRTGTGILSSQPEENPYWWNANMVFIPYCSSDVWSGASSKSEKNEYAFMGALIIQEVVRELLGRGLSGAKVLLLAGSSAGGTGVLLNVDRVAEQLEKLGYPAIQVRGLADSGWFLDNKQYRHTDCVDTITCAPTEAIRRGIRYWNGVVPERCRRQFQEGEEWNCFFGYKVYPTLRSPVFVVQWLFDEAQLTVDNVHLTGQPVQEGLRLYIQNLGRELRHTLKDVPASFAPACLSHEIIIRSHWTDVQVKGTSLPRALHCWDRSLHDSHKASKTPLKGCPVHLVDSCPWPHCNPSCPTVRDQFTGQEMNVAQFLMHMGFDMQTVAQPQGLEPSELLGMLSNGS
Chain of Glycogen synthase kinase-3 (Homo sapiens) (P49840 whole entry, looked up, canonical isoform): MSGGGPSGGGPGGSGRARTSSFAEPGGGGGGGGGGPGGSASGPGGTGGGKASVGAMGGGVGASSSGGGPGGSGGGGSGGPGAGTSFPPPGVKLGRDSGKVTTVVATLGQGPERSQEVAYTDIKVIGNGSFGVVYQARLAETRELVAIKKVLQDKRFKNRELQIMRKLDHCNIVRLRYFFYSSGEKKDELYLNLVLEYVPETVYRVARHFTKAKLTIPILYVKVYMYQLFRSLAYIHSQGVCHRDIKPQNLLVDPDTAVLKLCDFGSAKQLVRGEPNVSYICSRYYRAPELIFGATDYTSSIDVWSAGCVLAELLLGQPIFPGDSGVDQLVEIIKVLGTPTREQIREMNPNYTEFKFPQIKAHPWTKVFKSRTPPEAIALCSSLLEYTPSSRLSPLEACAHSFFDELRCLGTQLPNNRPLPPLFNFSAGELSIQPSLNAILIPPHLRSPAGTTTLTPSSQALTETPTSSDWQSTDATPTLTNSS
Chain of Glycogen synthase kinase-3 (Homo sapiens) (P49841 whole entry, looked up, canonical isoform): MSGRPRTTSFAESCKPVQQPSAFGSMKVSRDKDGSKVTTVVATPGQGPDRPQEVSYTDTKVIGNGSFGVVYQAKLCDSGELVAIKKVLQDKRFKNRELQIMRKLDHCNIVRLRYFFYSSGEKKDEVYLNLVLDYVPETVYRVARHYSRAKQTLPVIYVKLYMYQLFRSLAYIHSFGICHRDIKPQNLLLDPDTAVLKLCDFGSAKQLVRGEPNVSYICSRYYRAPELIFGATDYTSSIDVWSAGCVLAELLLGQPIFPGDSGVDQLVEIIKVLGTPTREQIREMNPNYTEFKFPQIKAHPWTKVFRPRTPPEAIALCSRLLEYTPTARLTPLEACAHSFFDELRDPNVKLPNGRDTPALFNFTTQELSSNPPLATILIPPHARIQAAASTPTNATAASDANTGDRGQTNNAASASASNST
Chain of Casein kinase I isoform alpha (Homo sapiens) (P48729 2-337 limits assumed): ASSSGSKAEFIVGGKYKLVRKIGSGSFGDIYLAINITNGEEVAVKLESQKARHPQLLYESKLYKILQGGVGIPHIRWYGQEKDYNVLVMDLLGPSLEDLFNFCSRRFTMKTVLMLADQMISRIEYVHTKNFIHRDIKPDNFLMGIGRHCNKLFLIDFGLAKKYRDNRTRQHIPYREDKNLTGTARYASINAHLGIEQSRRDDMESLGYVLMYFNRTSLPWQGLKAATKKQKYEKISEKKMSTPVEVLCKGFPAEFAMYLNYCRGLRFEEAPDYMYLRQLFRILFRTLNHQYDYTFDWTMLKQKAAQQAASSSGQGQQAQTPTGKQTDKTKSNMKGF

Compound: OCc1cn(-c2ccc(C(F)(F)F)c(Cl)c2)nn1
IC50 [1]: 1 µM

Compound: OCc1cn(-c2ccc(Cl)c(C(F)(F)F)c2)nn1
IC50 [1]: 0.065 µM

Compound: OCc1cn(-c2cc(Cl)ccc2Cl)nn1
IC50 [1]: 23 µM

Compound: OCc1cn(-c2cccc(Cl)c2Cl)nn1
IC50 [1]: 5.1 µM

Compound: [2H]c1nnn(-c2ccc(Cl)c(C(F)(F)F)c2Cl)c1[2H]
microsomal CLint [5]: 5.4 µL/min/mg

Compound: OCc1cn(-c2ccc3c(c2)OCCO3)nn1
IC50 [1]: 32 µM

Compound: FC(F)(F)c1c(Cl)cnc(-n2ccnn2)c1Cl
Ratio [6]: 2.5

Compound: FC(F)(F)c1c(Cl)ccc(-n2ccnn2)c1Cl
microsomal CLint [7]: 10.8 µL/min/mg
AUC(0-inf) (in vivo): 46100 ng·h/mL
microsomal CLint [5]: 3.2 µL/min/mg
Ct [8]: Active
microsomal CLint [9]: < 9.6 µL/min/mg
Activity [10]: Non-Toxic
Cp [11]: Active
Activity [12]: Non-Toxic
inhibition [13]: < 50%
inhibition [14]: < 50%
microsomal CLint [2]: 1.5 µL/min/mg
hepatocyte CLint [15]: 19.4 µL/min/1e6 cells

Compound: OCc1cn(-c2cc(Cl)cc(Cl)c2)nn1
IC50 [1]: 2.4 µM

Compound: OCc1cn(-c2ccccc2Cl)nn1
IC50 [1]: 32 µM

Compound: OCc1cn(-c2ccc(Cl)c(C(F)(F)F)c2Cl)nn1
microsomal CLint [5]: 6.7 µL/min/mg
microsomal CLint [2]: 1.7 µL/min/mg
hepatocyte CLint [15]: 48 µL/min/1e6 cells

Compound: OCc1cn(-c2ccc(Cl)cc2Cl)nn1
IC50 [1]: 5.6 µM

Compound: OCc1cn(-c2ccc3c(c2)OCO3)nn1
IC50 [1]: 28 µM

More lines, now with the values ahead:

IC50 [1]: 0.5 µM
microsomal CLint [2]: 12 µL/min/mg
Compound: OCc1cn(-c2ccc(Cl)c(Cl)c2)nn1

IC50 [1]: 64 µM
Compound: OCc1cn(-c2ccccc2F)nn1

inhibition at 10 µM [3]: 40%
Compound: Cc1cccc(-n2cc(CO)nn2)c1

inhibition at 100 µM [4]: 40%
Compound: OCc1cn(-c2ccc(F)cc2)nn1

IC50 [1]: 6.3 µM
Compound: OCc1cn(-c2cccc(Cl)c2)nn1

IC50 [1]: 8.8 µM
Compound: OCc1cn(-c2ccc(C(F)(F)F)cc2)nn1

IC50 [1]: 0.73 µM
Compound: Cc1ccc(-n2cc(CO)nn2)cc1C

IC50 [1]: 2.3 µM
Compound: OCc1cn(-c2cccc(C(F)(F)F)c2)nn1
